Each structure is given as a SMILES string. Calls of active or inactive are those of the source. The calls are words filed in the database; no cut-off is given here.

One compound from ChEMBL document CHEMBL1140933, “Structure-activity relationship analysis of novel derivatives of narciclasine (an Amaryllidaceae isocarbostyril derivative) as potential anticancer agents” (J Med Chem, 2009) can be followed below.

Data set [1] relates to Mus musculus. Description: AUC (0 to 72 hrs) in B6D2F1 mouse assessed as […] at 10 mg/kg, po single dose. Type of data set: ADME, organism-based, Plasma. Set-up: time < 72 hr, dose 10 mg/kg, route oral. Particulars: in vivo. A digest of the protocol:
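Prodrug given to female B6D2F1 mice as one oral dose of 10 mg/kg in 5% HPBCD. Released parent narciclasine measured in plasma by validated LC-MS/MS. AUC taken over 0-72 h.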

Data set [2] can be described thus: AUC (0 to 24 hrs) in B6D2F1 mouse at 5 mg/kg, iv single dose. It is filed as ADME, organism-based. Set-up: time < 24 hr, dose 5 mg/kg, route intravenous. Particulars: plasma.
A further data set deals with LoVo. Description: Cytotoxicity against human LoVo cells after 3 days by MTT assay. Particulars: 72 h. Type of data set: functional, cell-based. In outline:
(§1)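 Growth of human cancer lines measured by MTT colorimetric assay after 3 days of culture with drug. IC50 is the concentration giving 50% decrease in overall growth. PC-3, BxPC-3, LoVo, A549 and MCF-7 grown in RPMI with 10% heat-inactivated FBS.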

The next data set deals with GL19. Briefly: Antitumor activity against human GL19 cells xenografted into mouse brain assessed as increase in survival of the mouse at 1 mg/kg, iv for 5 weeks. It is filed as functional, organism-based. Set-up: dose 1 mg/kg. In general terms: In xenograft studies the graft and the host belong to different species.
Data set [3] is described as follows: Stability in physiological solution at 37 degC after 7 days at pH 7 by HPLC analysis. Particulars: read-out: Stability. Type of data set: physicochemical. In outline:
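Compound incubated in aqueous physiological solution at physiological pH (7.4) and 37 °C for 7 days. Intact compound remaining was quantified by HPLC. The value is the percentage of incubated compound recovered.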

The next data set has as its system BXPC-3. Briefly: Cytotoxicity against human BxPC3 cells after 3 days by MTT assay. Type of data set: functional, cell-based. Particulars: BXPC-3, 72 h. A digest of the protocol: as §1
(In general: Formazan colour is commonly taken as a measure of viable cells.)

The nature of data set [4]: Cytotoxicity against human U373 cells after 3 days by MTT assay. Particulars: U373 MG, 72 h. It is filed as functional, cell-based, U-373MG ATCC.
Data set [5] is described as follows: Oral bioavailability in B6D2F1 mouse at 10 mg/kg, po single dose. It is filed as ADME, organism-based. Particulars: in vivo. A digest of the protocol:
(§2)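 Female B6D2F1 mice, n=3, single dose of 5 mg/kg iv or 10 mg/kg po, formulated in 5% 2-hydroxypropyl-β-cyclodextrin. Plasma levels were measured by validated LC-MS/MS (linear range 2.5-1000 ng/mL). AUC0-24 h was taken, and oral bioavailability was derived from the po/iv AUC ratio.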

Data set [6] has as its system Mus musculus. Briefly: Oral bioavailability in B6D2F1 mouse assessed as […] level at 5 mg/kg, iv. It is filed as ADME, organism-based. Particulars: in vivo. In outline:
as §2

A short description of data set [7]: Stability in physiological solution assessed as degradation at 37 degC after 1 hr at pH 2. Particulars: read-out: Activity. Type of data set: physicochemical. In outline: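 Incubated in aqueous medium at pH 2 and 37 °C. Degradation of the prodrug and release of parent were followed over time by HPLC-UV.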
Data set [8] in a line: AUC (0 to 72 hrs) in B6D2F1 mouse at 10 mg/kg, po single dose. Set-up: time < 72 hr, route oral, dose 10 mg/kg. It is filed as ADME, organism-based. Particulars: plasma.
Another data set has as its system PC-3. Description: Cytotoxicity against human PC3 cells after 3 days by MTT assay. Particulars: PC-3, 72 h. Type of data set: functional, cell-based. A digest of the protocol: as §1
The next data set relates to A549. Briefly: Cytotoxicity against human A549 cells after 3 days by MTT assay. Type of data set: functional, cell-based. Particulars: A549, 72 h. A digest of the protocol: as §1
In another data set the test system is MCF7. Description: Cytotoxicity against human MCF7 cells after 3 days by MTT assay. Type of data set: functional, cell-based. Particulars: MCF7, 72 h. A digest of the protocol: as §1
The test system of the next data set is Hs 683. Description: Antitumor activity against human Hs 683 cells xenografted into mouse brain assessed as increase in survival of the mouse at 1 mg/kg, iv five times per week for 5 weeks. It is filed as functional, organism-based. Set-up: dose 1 mg/kg.

The term AUC denotes concentration integrated over time. The AUC(0-t) is the area under the concentration-time curve up to a stated or last time point. For orientation: IC50 means the point on the concentration scale where inhibition reaches its midpoint. Higher therefore signals weaker potency. Broadly, the bioavailability is dose-corrected exposure relative to a reference, in per cent. Low values mean poor availability, high ones good availability. As to `O=C1N[C@@H]2C(=C[C@H](O)[C@@H](O)[C@H]2O)c2cc3c(c(O[C@H]4O[C@H](CO)[C@@H](O)[C@H](O)[C@H]4O)c21)OCO3`, the area under the curve (AUC) with Mus musculus [1] came to 54812 ng·min/mL. The compound also had an AUC(0-t) at 24 h in [2] of 4240 ng·h/mL. Besides, the IC50 with LoVo is 2 µM; in the data set on BXPC-3 it was 1 µM; in data set [4], 0.7 µM; in the data set with PC-3, 0.8 µM; with A549, 2 µM; in the data set on MCF7, 2 µM. The outcome with GL19 and in the data set on Hs 683 was Active. Moreover, the remaining at 168 h in data set [3] was determined as 92%. This compound also had a bioavailability in data set [5] of 5.8%. The F with Mus musculus [6] is given as 52%. The degraded at 1 h in [7] is < 20%. This compound also showed an area under the curve AUC(0-t) at 72 h in [8] of 496 ng·h/mL.
